Source: PubChem BioAssay (The Scripps Research Institute Molecular Screening Center)
Sampled rows, rich in hits. Any-hit rate of the full collection: about 1.8%.
SIAE inh: human SIAE inhibitors, primary screen, biochemical, fluorescence polarization, FP-Rh probe, 1536-well HTS; SIAE FP-Rh probe binding; inhibition, % at 9.66 µM; actives 0.69% (n = 370,000); AID 1053197, 2014;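 active = inhibition above a cutoff: mean of compounds within the control limits plus 3 SD of those, cut at about 17% in these data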
Target sequence (Q9HAT2 whole entry, looked up): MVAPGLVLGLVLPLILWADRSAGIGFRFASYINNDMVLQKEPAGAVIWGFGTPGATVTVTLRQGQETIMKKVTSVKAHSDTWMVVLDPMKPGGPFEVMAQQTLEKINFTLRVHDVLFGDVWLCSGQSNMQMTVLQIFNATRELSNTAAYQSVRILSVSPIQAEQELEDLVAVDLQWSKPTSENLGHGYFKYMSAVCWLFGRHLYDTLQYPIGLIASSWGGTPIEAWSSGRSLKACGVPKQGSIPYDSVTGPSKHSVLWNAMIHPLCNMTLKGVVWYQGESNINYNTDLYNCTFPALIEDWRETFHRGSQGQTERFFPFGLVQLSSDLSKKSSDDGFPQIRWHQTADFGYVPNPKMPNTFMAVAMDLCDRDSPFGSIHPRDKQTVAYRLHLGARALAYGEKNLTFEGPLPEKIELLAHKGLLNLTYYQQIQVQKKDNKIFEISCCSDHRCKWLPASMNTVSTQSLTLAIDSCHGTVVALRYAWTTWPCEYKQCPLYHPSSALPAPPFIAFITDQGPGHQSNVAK
mABHD4 FP: ABHD4 inhibitors, primary screen, biochemical, fluorescence polarization, mouse; (Lyso)-N-acylphosphatidylethanolamine lipase (Mus musculus), Q8VD66; AID 720543, 2013; inhibition, % at 8.92 µM; purified mABHD4, FP-Rh probe fluorescence polarization; actives 0.54% (n = 370,000);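 active = inhibition exceeding the mean over every tested compound plus 3 SD, cut at about 30% in these data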
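Assay system: wild-type mouse ABHD4 protein; compound: single nominal dose of 8.92 µM, 0.89% DMSO final; schedule: 45 min + 60 min at 25 °C; measured by: FP readout, ex 525 nm / em 598 nm; evaluation: % inhibition of FP-Rh probe binding versus controls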
HTRA1 inhibitor: HTRA1 serine protease inhibitors, primary screen, biochemical, fluorescence polarization, HTS. Q92743. recombinant HTRA1, FP-rhodamine activity-based probe. inhibition, % at 5.96 µM. actives 0.5% (n = 340,000). AID 504803, 2011; in the data active = inhibition above about 36%
DDE Tn7 FP inh: inhibitors of Tn7 peptide binding to fibrin DD(E), primary screen, biochemical, fluorescence polarization, human fibrin, Tn7 probe. FP displacement of FITC-Tn7 peptide from fibrin DD(E); 0% = median of compound wells per plate. Fibrinogen beta chain (Homo sapiens), P02675. actives 0.13% (n = 370,000). inhibition, % at 8.3 µM;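 active = inhibition above the mean of compounds falling within the control limits plus 3 SD of them, cut at about 14% in these data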
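System: human fibrin DD(E); quantity: Fibrin-DD(E) at 2 µM final; also added: fluorescent Tn7 probe at 0.1 µM; compound dosing: single nominal test concentration of 8.3 µM per compound; schedule: 10 min preincubation, 3 h with tracer, room temperature; detection: fluorescence polarization of the labelled Tn7 tracer; repeats: one replicate per compound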
TCR CD3 inh: inhibitors of human TCR-CD3 interaction, primary screen, biochemical, fluorescence, TAMRA-labeled TCR probe. actives 0.37% (n = 360,000). T-cell receptor (TCR). AID 651800, 2012. inhibition, % at 9.4 µM; in the data active = inhibition above about 19%;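 note: recombinant mutant TCR 2C K166C tagged with TAMRA read by polarization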
Tn6 DDE FP: inhibitors of Tn6 peptide binding to fibrin DD(E), primary screen, biochemical, fluorescence polarization, human fibrin, Tn6 probe; Fibrin DD(E) TRITC-Tn6 fluorescence polarization displacement; inhibition, % at 8.3 µM; actives 0.21% (n = 370,000);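 active = inhibition above a per-campaign cutoff: mean of compounds within control limits plus 3 SD, cut at about 15% in these data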
SIAE confirm: human SIAE inhibitors, retest, confirmation, biochemical, fluorescence polarization, FP-Rh probe, triplicate. shares compounds with SIAE inh. inhibition, % at 9.66 µM. actives 13% (n = 2,300). SIAE FP-Rh activity-based probe;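 active = mean inhibition of the replicates above the hit cutoff set in the primary screen, cut at about 17% in these data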;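 note: inhibitors lower polarization as more probe stays unbound to SIAE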
Each line names hits and unclear results; the compound was inactive in the other large screens (follow-up assays come after a bar, where shown).

CCOC(=O)[C@]12CCC=C1N(Cc1ccc(Cl)cc1Cl)C(=O)[C@H](CC(=O)NCC13CC4CC(CC(C4)C1)C3)C2	none (no result: HTRA1 inhibitor)
C=CCN1C(C(=O)OC)CN(Cc2cn(Cc3ccc(OC)cc3)nn2)CCS1(=O)=O (stereo not drawn)	none (no result: HTRA1 inhibitor, TCR CD3 inh)
Cc1ccc(S(=O)(=O)N2CCC(C(=O)NCc3cccs3)CC2)cc1	none (no result: HTRA1 inhibitor, TCR CD3 inh)
COC(=O)c1ccccc1N(C)S(=O)(=O)c1cc2c3c(c1)CCC(=O)N3CCC2	SIAE inh 32 | SIAE confirm inactive
Fc1ccc(C2=CC(c3ccc(Br)o3)n3ncnc3N2)cc1 (stereo not drawn)	none (no result: SIAE inh, mABHD4 FP, DDE Tn7 FP inh, TCR CD3 inh, Tn6 DDE FP)
COc1cc(NC(=O)[C@H]2O[C@@H](n3ccc(N)nc3=O)[C@H](O)[C@@H]2O)cc(OC)c1OC	SIAE inh 26.3 (no result: HTRA1 inhibitor) | SIAE confirm 20.0
CO[C@H]([C@H](C)/C=C/N(C)C=O)[C@@H](C)C(O)CC[C@H](C)[C@H](O)[C@H](C)[C@H]1OC(=O)/C=C/C(C)=C/C[C@H](O)C[C@@H]2C=CC[C@@H](C[C@H](OC)[C@@]3(CO3)[C@@H](OC)C[C@@H](OC)[C@@H]1C)O2 (stereo partly drawn)	none (no result: HTRA1 inhibitor, TCR CD3 inh)
O=C(N[C@H](CO)Cc1ccccc1)[C@H]1O[C@@H](n2ccc(=O)[nH]c2=O)[C@H](O)[C@@H]1O	SIAE inh 47.7 (no result: HTRA1 inhibitor) | SIAE confirm 43.9
COc1cc(CNCCN2CCOCC2)ccc1OCc1cccc(Cl)c1	SIAE inh 17 | SIAE confirm inactive
O=S1(=O)c2ccc(Br)cc2OC[C@@H](Cc2ccccc2)N1Cc1cn(Cc2ccc(F)cc2)nn1	none (no result: HTRA1 inhibitor, TCR CD3 inh)
CCOc1ccc(NC(=O)CCC(=O)Nc2cc(OC)c(NC(=O)c3ccco3)cc2OC)cc1	SIAE inh 19 | SIAE confirm inactive
CCOC(=O)C1=C(c2ccccc2)NC(N)=NC1c1ccc(OCc2ccc(Cl)cc2)c(OC)c1 (stereo not drawn)	SIAE inh 18 | SIAE confirm 17
CC1OC23CCCCC2C(C#N)(C(=N)O3)C1(C#N)C#N (stereo not drawn)	none
CCOC(=O)c1c(C)[nH]c(C(=O)OCC(=O)Nc2cc(C)nn2-c2ccccc2)c1C	SIAE inh 17.9 | SIAE confirm inactive
COc1ccccc1C(=O)NNC(=O)c1cc2ccccc2cc1O	none
CSC[C@@H]1NC(=S)N(c2ccc(C)cc2)C1=O	SIAE inh 51.7 | SIAE confirm inactive
CC(C)CNC(=O)C1Nc2ccccc2C2C=CCC12 (stereo not drawn)	SIAE inh 20 | SIAE confirm inactive
O=C(CN1C(=O)NC2(CCCCC2)C1=O)N1CCN(S(=O)(=O)c2cccc([N+](=O)[O-])c2)CC1	SIAE inh 18.4 | SIAE confirm inactive
COc1ccc(-c2nn(-c3ccccc3)cc2/C=N/O)cc1OC	none
CCN(CCO)C(=O)c1ccc2nc(Cc3ccc(OC)cc3)oc2c1	SIAE inh 24 | SIAE confirm inactive
CN(C(=O)CSc1nc2sc3c(c2c(=O)n1C)CCC3)C1CCS(=O)(=O)C1 (stereo not drawn)	SIAE inh 19 | SIAE confirm inactive
CCCCN(CC)CCCNC(=O)c1cn(C)c(=O)c2c1c1ccccc1n2C	SIAE inh 18.6 | SIAE confirm inactive
O=C(CSc1nnc(-c2cccc(F)c2)o1)NC1CCCC1	SIAE inh 19.9 | SIAE confirm inactive
COc1ccc(-n2c(SCC(=O)NNC(=S)Nc3ccc(C)cc3)nnc2-c2ccccc2)cc1	none (no result: HTRA1 inhibitor, TCR CD3 inh)
COc1ccc(C(=O)Nc2c(N)nc(SCC(=O)Nc3ccc(NC(C)=O)cc3)[nH]c2=O)cc1OC	SIAE inh 18.1 | SIAE confirm inactive
Cc1cccc[n+]1CC(=O)/C=C1\N(C)c2ccccc2C1(C)C	none
Cc1cccc(NC(=O)CNC(=O)[C@H]2O[C@@H](n3cnc4c(N)ncnc43)[C@H](O)[C@@H]2O)c1C	none (no result: HTRA1 inhibitor)
Cc1ccc(C(=O)O)cc1NC(=O)CSc1nnc(-c2ccccc2F)n1C1CCCCC1	SIAE inh 19 | SIAE confirm inactive
